Activity calls are given as the source filed them. No cut-off for these calls is given here.
How the values were obtained:
MDA-MB-231 = assay: Cytotoxicity against human MDA231 cells assessed as inhibition of cell proliferation after 72 hrs by […]; format: functional, cell-based
Summary of the method: (§1)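 Cells were grown in D-MEM with 10% fetal calf serum plus penicillin, streptomycin and fungizone, then plated in 96-well plates. After 24 h growth they were treated from 100 μM to 10 nM, with compounds in DMSO (final DMSO 1% to 3%). MTS reagent was added at 72 h and absorbance read at 490 nm versus untreated cells. IC50 came from separate duplicate experiments.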

KB = assay: Cytotoxicity against human KB cells assessed as inhibition of cell proliferation after 72 hrs by […] assay; format: functional, cell-based; summary of the method: as §1
Bacillus subtilis = assay: Antibacterial activity against Bacillus subtilis ATCC 6633 by disk inhibition zone method; format: functional, organism-based
Summary of the method: (§2)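 Disk inhibition zone method against the three strains. Reference antibiotics were gentamicin at 10 μg and chloramphenicol at 30 μg. Inhibition zones were compared with these disks.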

HT-29 = assay: Cytotoxicity against human HT-29 cells assessed as inhibition of cell proliferation after 72 hrs by […]; format: functional, cell-based; summary of the method: as §1
Escherichia coli = assay: Antibacterial activity against Escherichia coli ATCC 25922 by disk inhibition zone method; format: functional, organism-based; summary of the method: as §2
HCT-116 = assay: Cytotoxicity against human HCT116 cells assessed as inhibition of cell proliferation after 72 hrs by […]; format: functional, cell-based; conditions: for IC50: HCT-116, 72 h; summary of the method: as §1
MCF7 = assay: Cytotoxicity against human MCF7 cells assessed as inhibition of cell proliferation after 72 hrs by […]; format: functional, cell-based; summary of the method: as §1
Micrococcus luteus = assay: Antibacterial activity against Micrococcus luteus ATCC 10240 by disk inhibition zone method; format: functional, organism-based; summary of the method: as §2
BL-21 = assay: (§3) Inhibition of His-tagged Escherichia coli DnaG primase expressed in Escherichia coli BL-21 cells assessed as inhibition of RNA synthesis complementary to ssDNA using rNTPs measured after 5 mins by microplate spectrofluorometer analysis
[1] = as §3

SMILES	inhibition (MDA-MB-231)	inhibition (KB)	Activity (Bacillus subtilis)	inhibition (HT-29)	Activity (Escherichia coli)	inhibition (HCT-116)	inhibition (MCF7)	Activity (Micrococcus luteus)	inhibition (BL-21)	IC50 (KB) [nM]	IC50 (HCT-116) [nM]	IC50 [1] [nM]
CCCC/C=C/N(NC(C)=O)C(=O)CO	inactive	inactive	inactive	inactive	inactive	inactive	inactive	inactive	inactive			
CCCC[C@H]1ON(C(=O)CCC2=CCOC2=O)N=C(C)O[C@H]1O (mixture of isomers)	inactive	inactive	inactive	inactive	inactive	inactive	inactive	inactive	inactive			
CC(=O)O[C@@]12CO[C@@H]1C[C@H](O)[C@@]1(C)C(=O)[C@H](O)C3=C(C)[C@@H](OC(=O)[C@H](O)[C@@H](NC(=O)OC(C)(C)C)c4ccccc4)C[C@@](O)([C@@H](OC(=O)c4ccccc4)[C@H]21)C3(C)C [DOCETAXEL]										0.25	50	
CCCC/C=C\N(NC(C)=O)C(=O)C(CO)/N=[N+](\[O-])CCCCCC (configuration not stated) [GERALCIN C]			inactive		inactive			inactive	Dose-dependent effect	800	800	700000

Source: ChEMBL document CHEMBL2331346, “Isolation and characterization of unusual hydrazides from Streptomyces sp. impact of the cultivation support and extraction procedure” (J Nat Prod, 2013)
